Assay results collected from several papers.
Lines come from different studies, so protocols differ. pIC50: −log10 of the molar value.
Effect on: cell growth or viability

N#CC(C(=O)Nc1cccc(C(F)(F)F)c1)=C1Sc2nc3ccc(S(=O)(=O)N4CCCC4)cc3nc2S1
viability (WI-38; MTT; 25 µM, 24 h): 67.5%

O=c1oc2c(O)c(O)cc3c(=O)oc4c(O)c(O)cc1c4c23
CC50 (CEM-GFP; MTT; 48 h): > 250 µg/mL

Nc1ncnc2c1ncn2[C@@H]1O[C@H](CO)[C@@H](O)[C@H]1O
pIC50 (WI-38; WST-1; 48 h): 3.88

O=C(N[C@@H](CCc1ccccc1)C(=O)c1cc(-c2ccccc2)on1)[C@H](Cc1ccccc1)NC(=O)N1CCOCC1 (single isomer, unassigned)
CC50 (MRC-5 SV2): > 64 µM

CCOC(=O)C(C(C)=O)=C1Sc2nc3ccc(S(=O)(=O)N4CCCC4)cc3nc2S1
viability (WI-38; MTT; 25 µM, 24 h): 60.1%

COC(=O)c1c(C)ncn1CC(c1c[nH]c2cc(Br)ccc12)c1c[nH]c2cc(Br)ccc12
CC50 (HaCaT; MTS; 24 h): > 20 µM

O=C(N[C@@H](Cc1ccccc1)C(=O)c1noc(-c2ccccc2)n1)[C@H](Cc1ccccc1)NC(=O)N1CCOCC1
CC50 (MRC-5 SV2): > 64 µM

CCc1ncn(CC(c2c[nH]c3ccc(C)cc23)c2c[nH]c3ccc(C)cc23)c1C(=O)OC
CC50 (HaCaT; MTS; 24 h): > 20 µM

CC(=O)OC1c2c(ccc3ccc(=O)oc23)OC(C)(C)C1OC(=O)C(C)(O)C(C)O (stereo not drawn)
pIC50 (WI-38; WST-1): 4.05

O=C(N[C@@H](Cc1ccccc1)C(=O)c1nc2ccccc2s1)[C@H](Cc1ccccc1)NC(=O)N1CCOCC1
CC50 (MRC-5 SV2): > 64 µM

O=c1[nH]cc(F)c(=O)[nH]1
pIC50 (WI-38; WST-1; 48 h): 4.20

Cc1cn(CC(c2cn(C)c3ccccc23)c2cn(C)c3ccccc23)nn1
CC50 (HaCaT; MTS; 24 h): > 20 µM

COC(=O)[C@]1(O)C[C@@H](O)[C@@H](O)[C@H](OC(=O)/C=C/c2ccc(O)c(O)c2)C1
pIC50 (WI-38; WST-1): 3.96

C[Si](C)(C)c1cc(C(=O)[C@H](Cc2ccccc2)NC(=O)[C@H](Cc2ccccc2)NC(=O)N2CCOCC2)no1 (mixture of isomers)
CC50 (MRC-5 SV2): > 64 µM

CC1(C)CC[C@]2(C)CC[C@]3(C)C(=CC[C@@H]4[C@@]5(C)CC[C@H](O)C(C)(C)[C@@H]5CC[C@]43C)[C@@H]2C1
pIC50 (WI-38; WST-1; 48 h): 3.99

O=C(N[C@@H](Cc1ccccc1)C(=O)c1cc(-c2ccccc2)on1)[C@H](Cc1ccccc1)NC(=O)N1CCOCC1 (single isomer, unassigned)
CC50 (MRC-5 SV2): > 64 µM

CCOC(=O)c1c(C)ncn1CC(c1cn(C)c2ccc([N+](=O)[O-])cc12)c1cn(C)c2ccc([N+](=O)[O-])cc12
CC50 (HaCaT; MTS; 24 h): > 20 µM

COc1cccc2c1C(=O)c1c(O)c3c(c(O)c1C2=O)C[C@@](O)(C(=O)CO)C[C@@H]3O[C@H]1C[C@H](N)[C@H](O)[C@H](C)O1
viability (WI-38; MTT; 3.125 µM, 24 h): 64.9%

O=C(N[C@@H](Cc1ccccc1)C(=O)c1nc2ccccc2o1)[C@H](Cc1ccccc1)NC(=O)N1CCOCC1
CC50 (MRC-5 SV2): > 64 µM

O=c1c(O)c(-c2ccc(O)cc2)oc2cc(O)cc(O)c12
pIC50 (WI-38; WST-1; 48 h): 4.02

O=C1CCCCC1=C1Sc2nc3ccc(S(=O)(=O)N4CCCC4)cc3nc2S1
viability (WI-38; MTT; 3.125 µM, 24 h): 100%
